One block for each molecule: values may come before it.
How the values were obtained:
OmpG = OmpG (Escherichia coli, UniProt P76045, D245C); assay: biochemical; type: binding, E. coli; details: for p (Hill coefficient): four-parameter Hill fit; for p (Hill coefficient) / Kd: pH 7.4, 24°C; for rmax: maximum anisotropy at detergent concentrations above the CMC; for Rh max: maximum hydrodynamic radius of the proteomicelle; for Kd: read-out: Kd (apparent dissociation constant), midpoint of dose-dependent dissociation phase; for Dr slow: rotational diffusion coefficient under solvation conditions
Sequence of OmpG (P76045 22-301 D245C): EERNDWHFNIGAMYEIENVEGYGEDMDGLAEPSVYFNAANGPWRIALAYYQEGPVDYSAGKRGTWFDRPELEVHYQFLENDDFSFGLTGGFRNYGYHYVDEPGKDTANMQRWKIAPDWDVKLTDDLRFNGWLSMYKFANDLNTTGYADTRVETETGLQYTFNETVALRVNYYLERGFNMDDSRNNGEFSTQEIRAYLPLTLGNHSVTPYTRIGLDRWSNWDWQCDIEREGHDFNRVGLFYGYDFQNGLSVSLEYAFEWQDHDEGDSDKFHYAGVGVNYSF

FhuA ΔC/Δ5L = FhuA ΔC/Δ5L (Escherichia coli, UniProt P06971, DEL561-566/INS560[…], form not given); type: binding, E. coli; details: for q (slope factor or transition steepness): calculated at the midpoint of the dissociation phase; for ΔRh: decrease in hydrodynamic radius as a result of detergent desolvation; for p (Hill coefficient): four-parameter Hill fit; for p (Hill coefficient) / rmax / rmin / Kd: 200 mM NaCl, 50 mM HEPES; for p (Hill coefficient) / Kd: pH 7.4, 24°C; for rmax: maximum anisotropy at detergent concentrations above the CMC; for rmax / rmin: pH 7.4; for Rh max: maximum hydrodynamic radius of the proteomicelle; for rmin: minimum anisotropy, extrapolated for the lowest detergent concentration; for Kd: read-out: Kd (apparent dissociation constant), midpoint of dose-dependent dissociation phase; for Dr fast: rotational diffusion coefficient under desolvation conditions; for ΔG: ΔG = RT ln Kd
Sequence of FhuA ΔC/Δ5L (P06971 194-747, stated change not applied): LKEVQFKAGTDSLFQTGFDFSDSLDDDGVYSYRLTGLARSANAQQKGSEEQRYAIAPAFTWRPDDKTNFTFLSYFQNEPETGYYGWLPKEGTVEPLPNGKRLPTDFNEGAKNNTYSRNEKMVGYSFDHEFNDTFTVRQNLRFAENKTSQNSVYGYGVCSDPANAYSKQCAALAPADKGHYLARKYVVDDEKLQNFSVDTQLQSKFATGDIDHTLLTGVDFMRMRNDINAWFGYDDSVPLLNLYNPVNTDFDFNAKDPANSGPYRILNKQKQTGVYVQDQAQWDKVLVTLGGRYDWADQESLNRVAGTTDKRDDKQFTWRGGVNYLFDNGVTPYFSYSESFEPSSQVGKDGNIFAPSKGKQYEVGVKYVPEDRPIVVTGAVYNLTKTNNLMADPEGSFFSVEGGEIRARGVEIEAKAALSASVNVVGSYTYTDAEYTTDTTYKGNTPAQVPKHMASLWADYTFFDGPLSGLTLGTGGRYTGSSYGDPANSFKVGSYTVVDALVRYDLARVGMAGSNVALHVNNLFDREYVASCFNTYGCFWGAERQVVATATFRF

FhuA ΔC/Δ5L_25N = FhuA ΔC/Δ5L_25N (Escherichia coli, UniProt P06971); type: binding, E. coli; details: for rmax: maximum anisotropy at detergent concentrations above the CMC; for rmax / rmin: pH 7.4; for rmin: minimum anisotropy, extrapolated for the lowest detergent concentration; for Dr fast: rotational diffusion coefficient under desolvation conditions; for Dr slow: rotational diffusion coefficient under solvation conditions
Sequence of FhuA ΔC/Δ5L_25N (P06971 194-747, stated change not applied): as above

FhuA ΔC/Δ7L_30N = FhuA ΔC/Δ7L_30N (Escherichia coli, UniProt P06971); type: binding, E. coli; details: for rmax: maximum anisotropy at detergent concentrations above the CMC; for rmax / rmin: pH 7.4; for rmin: minimum anisotropy, extrapolated for the lowest detergent concentration; for Dr fast: rotational diffusion coefficient under desolvation conditions; for Dr slow: rotational diffusion coefficient under solvation conditions
Sequence of FhuA ΔC/Δ7L_30N (P06971 194-747, stated change not applied): as above

SELENOK U92C = target: T1, SELENOK U92C (Homo sapiens, UniProt Q9Y6D0, U92C); assay: steady-state FP anisotropy, DDM desolvation of SELENOK U92C; type: binding; details: solubilized in 1.3 mM DDM
T1 sequence (Q9Y6D0 2-94 U92C): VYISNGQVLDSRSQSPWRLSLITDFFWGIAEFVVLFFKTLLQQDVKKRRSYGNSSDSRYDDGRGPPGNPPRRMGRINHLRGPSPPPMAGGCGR
Summary of the method: (§1)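 Human proteins expressed as MBP fusions and purified in 1.3 mM DDM, which was the starting detergent concentration. Each was labelled with Texas Red C2 maleimide on its single accessible cysteine (C92 in SELENOK, C174 in SELENOS). Samples were diluted in wells with DDM buffers to 200 nM protein in 200 mM NaCl, 50 mM HEPES pH 7.4, 24°C. FP read at […] after 15 min equilibration; 24 h endpoints at 4°C. rmin extrapolated to lowest DDM.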

SELENOS U188S = target: T2, SELENOS U188S (Homo sapiens, UniProt Q9BQE4); assay: steady-state FP anisotropy, DDM desolvation of SELENOS U188S; type: binding; details: solubilized in 1.3 mM DDM
T2 sequence (Q9BQE4 with tags, fused parts or gaps): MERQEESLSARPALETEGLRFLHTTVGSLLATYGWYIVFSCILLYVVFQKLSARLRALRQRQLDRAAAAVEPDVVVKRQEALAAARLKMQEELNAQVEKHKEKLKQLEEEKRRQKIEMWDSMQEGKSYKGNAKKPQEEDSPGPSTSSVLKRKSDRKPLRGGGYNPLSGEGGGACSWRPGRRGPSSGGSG
Summary of the method: as §1

α-helical proteins = assay: FP anisotropy, DDM proteomicelles of the α-helical proteins; type: binding, Homo sapiens; details: 200 mM NaCl, 50 mM HEPES, pH 7.4, 24°C
Summary of the method: as §1

[1] = in water; ref Anatrace, [29], [63]; cited from earlier work
[2] = 200 mM NaCl, 50 mM HEPES, pH 7.4
[3] = calculated at the midpoint of the dissociation phase
[4] = decrease in hydrodynamic radius as a result of detergent desolvation
[5] = four-parameter Hill fit, 200 mM NaCl, 50 mM HEPES, pH 7.4, 24°C
[6] = maximum hydrodynamic radius of the proteomicelle
[7] = read-out: Kd (apparent dissociation constant), midpoint of dose-dependent dissociation phase, 200 mM NaCl, 50 mM HEPES, pH 7.4, 24°C

Compound: C[C@H](CCC(=O)NCCC[N+](C)(C)CCCS(=O)(=O)[O-])[C@H]1CC[C@H]2[C@@H]3[C@H](O)C[C@@H]4C[C@H](O)CC[C@]4(C)[C@H]3C[C@H](O)[C@]12C [CHAPS]
p (Hill coefficient) (OmpG; 200 mM NaCl, 50 mM HEPES): ~1.6 | rmax (OmpG; [2]): 0.318 ± 0.002 | Rh max (OmpG): 2.5 nm | Kd (OmpG; 200 mM NaCl, 50 mM HEPES): < 0.6 mM | Dr slow (OmpG): 1.0 ± 0.1 10^7 s^−1 | q (slope factor or transition steepness) (FhuA ΔC/Δ5L): 0.015 mM⁻¹ | ΔRh (FhuA ΔC/Δ5L): 0.77 ± 0.18 nm | p (Hill coefficient) (FhuA ΔC/Δ5L): 1.7 ± 0.6 | rmax (FhuA ΔC/Δ5L): 0.292 ± 0.004 | Rh max (FhuA ΔC/Δ5L): 2.2 nm | rmin (FhuA ΔC/Δ5L): 0.172 ± 0.048 | Kd (FhuA ΔC/Δ5L): 3.3 ± 1.8 mM | Dr fast (FhuA ΔC/Δ5L): 1.5 ± 0.1 10^7 s^−1 | ΔG (FhuA ΔC/Δ5L): -3.4 ± 0.5 kcal/mol | rmax (FhuA ΔC/Δ5L_25N; 200 mM NaCl, 50 mM HEPES): ~0.17 | rmin (FhuA ΔC/Δ5L_25N; 200 mM NaCl, 50 mM HEPES): ~0.15 | Dr fast (FhuA ΔC/Δ5L_25N): ~6.6 10^7 s^−1 | Dr slow (FhuA ΔC/Δ5L_25N): ~5.2 10^7 s^−1 | rmax (FhuA ΔC/Δ7L_30N; 200 mM NaCl, 50 mM HEPES): ~0.17 | rmin (FhuA ΔC/Δ7L_30N; 200 mM NaCl, 50 mM HEPES): ~0.16 | Dr fast (FhuA ΔC/Δ7L_30N): ~6.0 10^7 s^−1 | Dr slow (FhuA ΔC/Δ7L_30N): ~5.2 10^7 s^−1

Compound: OC[C@H]1O[C@H](O[C@H]2[C@H](O)[C@@H](O)[C@H](OCCCCC3CCCCC3)O[C@@H]2CO)[C@H](O)[C@@H](O)[C@@H]1O [CYMAL-4, 4-cyclohexyl-1-Butyl-β-D-maltoside]
q (slope factor or transition steepness) (OmpG; [3]): 0.25 mM⁻¹ | ΔRh (OmpG; [4]): 1.2 ± 0.1 nm | p (Hill coefficient) (OmpG; 200 mM NaCl, 50 mM HEPES): 6.7 ± 0.1 | rmax (OmpG; [2]): 0.326 ± 0.001 | Rh max (OmpG): 2.6 nm | rmin (OmpG; minimum anisotropy, extrapolated for the lowest detergent concentration, 200 mM NaCl, 50 mM HEPES, pH 7.4): 0.163 ± 0.001 | Kd (OmpG; 200 mM NaCl, 50 mM HEPES): 4.6 ± 0.1 mM | Dr fast (OmpG; rotational diffusion coefficient under desolvation conditions): 5.8 ± 0.1 10^7 s^−1 | Dr slow (OmpG): 0.90 ± 0.01 10^7 s^−1 | ΔG (OmpG; ΔG = RT ln Kd): -3.2 ± 0.1 kcal/mol | q (slope factor or transition steepness) (FhuA ΔC/Δ5L): 0.38 mM⁻¹ | ΔRh (FhuA ΔC/Δ5L): 1.7 ± 0.1 nm | p (Hill coefficient) (FhuA ΔC/Δ5L): 3.7 ± 0.1 | rmax (FhuA ΔC/Δ5L): 0.367 ± 0.001 | Rh max (FhuA ΔC/Δ5L): 3.6 nm | rmin (FhuA ΔC/Δ5L): 0.242 ± 0.001 | Kd (FhuA ΔC/Δ5L): 5.3 ± 0.1 mM | Dr fast (FhuA ΔC/Δ5L): 2.6 ± 0.1 10^7 s^−1 | Dr slow (FhuA ΔC/Δ5L; rotational diffusion coefficient under solvation conditions): 0.36 ± 0.01 10^7 s^−1 | ΔG (FhuA ΔC/Δ5L): -3.1 ± 0.1 kcal/mol | q (slope factor or transition steepness) (FhuA ΔC/Δ5L_25N; [3]): 0.28 mM⁻¹ | ΔRh (FhuA ΔC/Δ5L_25N; [4]): 1.4 ± 0.1 nm | p (Hill coefficient) (FhuA ΔC/Δ5L_25N; [5]): 5.2 ± 0.3 | rmax (FhuA ΔC/Δ5L_25N; 200 mM NaCl, 50 mM HEPES): 0.341 ± 0.001 | Rh max (FhuA ΔC/Δ5L_25N; [6]): 2.9 nm | rmin (FhuA ΔC/Δ5L_25N; 200 mM NaCl, 50 mM HEPES): 0.166 ± 0.001 | Kd (FhuA ΔC/Δ5L_25N; [7]): 5.7 ± 0.1 mM | Dr fast (FhuA ΔC/Δ5L_25N): 5.6 ± 0.1 10^7 s^−1 | Dr slow (FhuA ΔC/Δ5L_25N): 0.69 ± 0.01 10^7 s^−1 | ΔG (FhuA ΔC/Δ5L_25N; ΔG = RT ln Kd): -3.1 ± 0.1 kcal/mol | q (slope factor or transition steepness) (FhuA ΔC/Δ7L_30N; [3]): 0.17 mM⁻¹ | ΔRh (FhuA ΔC/Δ7L_30N; [4]): 1.5 ± 0.2 nm | p (Hill coefficient) (FhuA ΔC/Δ7L_30N; [5]): 2.3 ± 0.9 | rmax (FhuA ΔC/Δ7L_30N; 200 mM NaCl, 50 mM HEPES): 0.345 ± 0.004 | Rh max (FhuA ΔC/Δ7L_30N; [6]): 2.9 nm | rmin (FhuA ΔC/Δ7L_30N; 200 mM NaCl, 50 mM HEPES): 0.168 ± 0.025 | Kd (FhuA ΔC/Δ7L_30N; [7]): 4.5 ± 1.1 mM | Dr fast (FhuA ΔC/Δ7L_30N): 5.5 ± 1.2 10^7 s^−1 | Dr slow (FhuA ΔC/Δ7L_30N): 0.63 ± 0.05 10^7 s^−1 | ΔG (FhuA ΔC/Δ7L_30N; ΔG = RT ln Kd): -3.2 ± 0.1 kcal/mol

rotational diffusion coefficient, Dr fast (SELENOK U92C): ~ 1.3×10^8 s^−1 | rmin (SELENOK U92C; 200 nM protein): 0.095 ± 0.002 | rotational diffusion coefficient, Dr fast (SELENOS U188S): ~ 1.1×10^8 s^−1 | rmin (SELENOS U188S; 200 nM protein): 0.103 ± 0.002 | apparent Kd relative to the CMC (α-helical proteins): greater than the CMC
Compound: CCCCCCCCCCCCO[C@@H]1O[C@H](CO)[C@@H](O[C@H]2O[C@H](CO)[C@@H](O)[C@H](O)[C@H]2O)[C@H](O)[C@H]1O [DDM, n-dodecyl-β-D-maltoside]
Aggregation number, Nagg [1]: ~78–149
